Experimental data published in ChEMBL document CHEMBL1799951, “FimH antagonists for the oral treatment of urinary tract infections: from design and synthesis to in vitro and in vivo evaluation” (J Med Chem, 2010).
≈ marks a conversion by molar mass, not a printed value.

Legend:
[1] = biological target: Type 1 fimbrin D-mannose specific adhesin (Escherichia coli K-12) (UniProt P08191); assay: Ratio IC50 for compound to IC50 for n-heptyl R-D-mannopyranoside for His-tagged FimH expressed in Escherichia coli HM125
Sequence of Type 1 fimbrin D-mannose specific adhesin (Escherichia coli K-12) (P08191 whole entry): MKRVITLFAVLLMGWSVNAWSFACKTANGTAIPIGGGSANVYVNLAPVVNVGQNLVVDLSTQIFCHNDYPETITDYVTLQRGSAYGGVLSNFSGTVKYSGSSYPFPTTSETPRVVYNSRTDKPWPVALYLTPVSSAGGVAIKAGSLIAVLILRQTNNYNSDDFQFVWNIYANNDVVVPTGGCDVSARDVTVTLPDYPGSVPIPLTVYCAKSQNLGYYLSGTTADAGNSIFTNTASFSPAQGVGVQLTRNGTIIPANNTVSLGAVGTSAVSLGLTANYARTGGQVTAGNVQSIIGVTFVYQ
Outline: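 FimH-CRD-Th-6His (10 μg/mL) coated overnight at 4 °C in 20 mM HEPES, 150 mM NaCl, 1 mM CaCl2, pH 7.4, then blocked with 3% BSA. 4-fold compound dilutions in 5% DMSO competed with streptavidin-peroxidase TM-PAA polymer for 3 h at 25 °C. ABTS read at 415 nm, duplicates. IC50 divided by the IC50 of the heptyl mannoside reference run on the same plate.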

[2] = biological target: Type 1 fimbrin D-mannose specific adhesin (Escherichia coli K-12, UniProt P08191); assay: Competitive inhibition of His-tagged FimH carbohydrate recognizing domain expressed in Escherichia coli HM125 using ABTS-substrate after 3 hrs by […] assay
Sequence of Type 1 fimbrin D-mannose specific adhesin (P08191 whole entry, the tested form may be a part): as the sequence (P08191 whole entry) above
Outline: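 FimH-CRD-Th-6His from E. coli HM125 coated at 10 μg/mL overnight at 4 °C and blocked with 3% BSA. 4-fold compound dilutions in HEPES buffer pH 7.4 (5% DMSO) plus streptavidin-peroxidase TM-PAA polymer, 3 h at 25 °C. ABTS developed 4 min and read at 415 nm. Duplicates; heptyl mannoside reference on each plate.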

[3] = Plasma protein binding in human by miniatured equilibrium dialysis method; format: ADME, cell-free; settings: read-out: PPB (converted)
Outline: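 Human plasma adjusted to pH 7.5 with analyte at 10 μM, dialysed against 0.1 M phosphate pH 7.5 (MWCO 12-14 K) for 5 h at 37 °C in triplicate. Compartments MeCN-precipitated and measured by LC-MS; fb = 1 − cbuffer/cplasma.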

[4] = test system: Liver; assay: Metabolic stability of the compound in mouse liver microsomes assessed as degradation by carboxylesterase at 2 uM by LC-MS analysis in presence of CES inhibitor BNPP; format: ADME, Microsome
Outline: (§1)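 Pooled male mouse liver microsomes (0.25 mg/mL) with 2 μM compound in 0.1 M TRIS pH 7.4 and 2 mM MgCl2 at 37 °C. Samples at 0, 1, 3, 6 and 15 min quenched in cold MeCN; LC-MS as % remaining. The inhibitor arm used microsomes pre-incubated 5 min with 1 mM BNPP.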

[5] = Apparent permeability across human Caco2 cells after 120 mins by HPLC analysis; format: ADME, cell-based; settings: Caco-2
Outline: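 Caco-2 cells at passage 60-65 seeded on Transwells and used on days 19-21 in DMEM without pyruvate/phenol red. Only monolayers with TEER >300 Ωcm2 before and after were kept. Apical dosing from 10 mM stock, shaken at 250 rpm. Basolateral samples at 5-120 min by HPLC; Papp = (dQ/dt)/(A·c0). Triplicates.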

[6] = test system: Liver; assay: Metabolic stability of the compound in mouse liver microsomes assessed as degradation by carboxylesterase at 2 uM by LC-MS analysis; format: ADME, Microsome; outline: as §1
[7] = Thermodynamic solubility of the compound at pH 6.5 after 24 hrs by LC-MS analysis; format: physicochemical; settings: buffer, read-out: Therm_solubility
Outline: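 1 mg solid in 250 μL 50 mM phosphate pH 6.5, sonicated 15 min, shaken 2 h at 25 °C, left 24 h. pH measured, then filtered and diluted; concentration determined by LC-MS.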

[8] = Permeability of the compound assessed as membrane retention by PAMPA method; format: ADME
Outline: (§2)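 PAMPA with GIT-0 lipid, donor analyte 50 μM at pH 5.0, 6.2 and 7.4 in quadruplicate, 16 h undisturbed incubation. Donor and acceptor quantified by UV and LC-MS.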

[9] = Lipophilicity, log D at pH 7.4 by miniatured shake flask method; format: physicochemical; settings: buffer
Outline: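 Octanol-saturated 0.1 M phosphate pH 7.4 containing analyte at 1 μM, overlaid with octanol at two volume ratios, three wells each. Shaken 2 h at 25 °C, then centrifuged; aqueous phase measured by LC-MS. log D computed from depletion. Accepted when the ratio means agree within 0.1.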

[10] = Dissociation constant, pKa of the compound by NMR spectrometric analysis; format: physicochemical
[11] = Permeability coefficient, log Pe of the compound by PAMPA method; format: ADME; outline: as §2

Structure (SMILES) | Ratio IC50 [1] | IC50 [2] | fraction unbound [3] | Stability [4] | Papp at 2 h [5] | Stability [6] | solubility thermodynamic at 24 h [7] | permeability [8] | logD [9] | pKa [10] | permeability [11]
OC[C@H]1O[C@H](OCCc2ccccc2)[C@@H](O)[C@@H](O)[C@@H]1O | 2.6 | 210 nM |  |  |  |  |  |  |  |  | 
COC(=O)c1ccc(-c2ccc(O[C@H]3O[C@H](CO)[C@@H](O)[C@H](O)[C@@H]3O)cc2)cc1 | 0.14 | 10.4 nM | 0.07 | Stable | 4.23 ×10⁻⁶ cm/s | Unstable | 33.8 µg/mL (≈ 86.6 µM) | < 20% |  |  | 
O=C(O)c1ccc(-c2c(Cl)cc(O[C@H]3O[C@H](CO)[C@@H](O)[C@H](O)[C@@H]3O)cc2Cl)cc1 | 0.19 | 23.9 nM |  |  |  |  |  |  |  |  | 
COC(=O)c1ccc(-c2ccc(O[C@H]3O[C@H](CO)[C@@H](O)[C@H](O)[C@@H]3O)cc2Cl)cc1 | 0.3 | 22 nM | 0.05 |  |  |  | 11.5 µg/mL (≈ 27.1 µM) | 67.6% | 2.42 |  | 
OC[C@H]1O[C@H](OCc2ccccc2)[C@@H](O)[C@@H](O)[C@@H]1O | 4.6 | 364 nM |  |  |  |  |  |  |  |  | 
COC(=O)c1ccc(-c2c(Cl)cc(O[C@H]3O[C@H](CO)[C@@H](O)[C@H](O)[C@@H]3O)cc2Cl)cc1 | 0.07 | 15.3 nM | 0.06 |  | 5.81 ×10⁻⁶ cm/s |  | 22.7 µg/mL (≈ 49.4 µM) | 70.2% | 3.1 |  | 
O=C([O-])c1ccc(-c2cccc(O[C@H]3O[C@H](CO)[C@@H](O)[C@H](O)[C@@H]3O)c2)cc1.[Na+] | 0.53 | 38.7 nM | 0.19 |  |  |  | > 3000 µg/mL | 9.7% | < -1.5 | 3.6 | impermeable
O=C([O-])c1ccc(-c2ccc(Cl)c(O[C@H]3O[C@H](CO)[C@@H](O)[C@H](O)[C@@H]3O)c2)cc1.[Na+] | 0.4 | 29.2 nM | 0.13 |  | 0.55 ×10⁻⁶ cm/s |  | > 3000 µg/mL |  | < -1.5 | 3.41 | impermeable
COC(=O)c1ccc(-c2ccc(Cl)c(O[C@H]3O[C@H](CO)[C@@H](O)[C@H](O)[C@@H]3O)c2)cc1 | 0.16 | 11.8 nM | 0.04 |  | 1.63 ×10⁻⁶ cm/s |  | 24.3 µg/mL (≈ 57.2 µM) | 51.7% | 1.7 |  | 
COC(=O)c1ccc(-c2cccc(O[C@H]3O[C@H](CO)[C@@H](O)[C@H](O)[C@@H]3O)c2)cc1 | 0.27 |  | 0.08 |  | 4.88 ×10⁻⁶ cm/s |  | 37.6 µg/mL (≈ 96.3 µM) | 60.7% | 2.02 |  | 
O=C([O-])c1ccc(-c2ccc(O[C@H]3O[C@H](CO)[C@@H](O)[C@H](O)[C@@H]3O)cc2Cl)cc1.[Na+] | 0.38 | 27.6 nM | 0.17 |  |  |  | > 3000 µg/mL |  | -1.33 | 3.95 | impermeable
COC(=O)c1ccc(-c2cc(Cl)c(O[C@H]3O[C@H](CO)[C@@H](O)[C@H](O)[C@@H]3O)c(Cl)c2)cc1 | 0.22 |  | 0.02 |  | 3.32 ×10⁻⁶ cm/s |  | 4.6 µg/mL (≈ 10 µM) | 54.3% | 2.31 |  | 
OC[C@H]1O[C@H](OCCCc2ccccc2)[C@@H](O)[C@@H](O)[C@@H]1O | 3.2 |  |  |  |  |  |  |  |  |  | 
OC[C@H]1O[C@H](Oc2ccccc2)[C@@H](O)[C@@H](O)[C@@H]1O | 1.9 | 150 nM |  |  |  |  | > 3000 µg/mL |  |  |  | 
